# The source made the active and inactive calls. No cut-off for these calls is given here.
# Columns and labels:
# [1] = system: Pichia kudriavzevii (Candida krusei); assay: Antifungal activity against fluconazole-resistant Candida krusei CAKR7 assessed as reduction in microbial growth after 24 hrs by resazurin staining based spectrofluorometric method; details: CAKR7, 24 h
# [2] = system: Pichia kudriavzevii (Candida krusei); assay: Antifungal activity against fluconazole-resistant Candida krusei CAKR8 assessed as reduction in microbial growth after 24 hrs by resazurin staining based spectrofluorometric method; details: CAKR8, 24 h
# [3] = system: Rhizopus arrhizus; assay: Antifungal activity against Rhizopus oryzae RHPOR2 assessed as reduction in microbial growth after 24 hrs by broth microdilution method; format: functional
# How it was run: (§1)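 CLSI M38 broth microdilution in RPMI 1640 buffered to pH 7.0 with MOPS. Drugs were diluted in DMSO then medium; final range 0.032-16 mg/L. Conidia or sporangiospores came from 7-day potato dextrose agar cultures; diluted (2×) inocula were 0.9×10^4–4.7×10^4 CFU/mL. Incubation at 35 °C, read at 48 h except Zygomycetes at 24 h. MIC read visually as lowest concentration preventing 100% growth; duplicate.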
# [4] = system: Mucor circinelloides; assay: Antifungal activity against Mucor circinelloides MURI1 assessed as reduction in microbial growth after 24 hrs by broth microdilution method; format: functional
# How it was run: as §1
# [5] = system: Fusarium sp.; assay: Antifungal activity against Fusarium sp. assessed as reduction in microbial growth […] by broth microdilution method; format: functional
# [6] = system: Scedosporium apiospermum; assay: Antifungal activity against Scedosporium apiospermum SCAP1 assessed as reduction in microbial growth […] by broth microdilution method; format: functional
# [7] = system: Candida albicans; assay: Antifungal activity against Candida albicans DSY292 harboring Erg1l G464S/R467K/Y132 mutant infected in Swiss mouse assessed as survival at 15 mg/kg, po after 8 days; format: functional, organism-based; details: time 8.0 day
# How it was run: (§2)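 Swiss mice (~25 g) immunosuppressed with prednisolone 30 mg/kg s.c. one day before challenge; day 0 i.v. infection with C. albicans blastoconidia (5.10⁶ yeast/mL, 100 µL). Oral dosing 1 h post-infection, once daily for 5 days, 10 mg/kg (CAAL93) or 15 mg/kg (DSY292), vehicle 40% DMSO/25% Tween80/35% olive oil. Mice given 50% grapefruit juice ad libitum. Survival followed 14 days (log-rank Mantel-Cox).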
# [8] = system: Aspergillus fumigatus; assay: Antifungal activity against Aspergillus fumigatus ASFU76 assessed as reduction in microbial growth after 48 hrs by resazurin staining based spectrofluorometric method; format: functional
# How it was run: (§3)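 A. fumigatus conidia counted by microscope and inoculated at 10^4 cells mL⁻¹ in RPMI 1640 with 0.165 M MOPS, 2% glucose and antibiotics. Drugs were dissolved in DMSO (fluconazole in water), then diluted in medium. Plates ran 48 h at 37 °C, then resazurin for 20 h, read by fluorescence at ex 550/em 590 nm. MIC is 80% growth inhibition by linear regression; triplicate, mean±SD.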
# [9] = system: Aspergillus fumigatus; assay: Antifungal activity against Aspergillus fumigatus ASFU7 assessed as reduction in microbial growth after 48 hrs by resazurin staining based spectrofluorometric method; format: functional
# How it was run: as §3
# [10] = system: Aspergillus fumigatus; assay: Antifungal activity against Aspergillus fumigatus ASFU77 assessed as reduction in microbial growth after 48 hrs by resazurin staining based spectrofluorometric method; format: functional
# How it was run: as §3
# [11] = system: Rhizopus arrhizus; assay: Antifungal activity against Rhizopus oryzae RHPOR1 assessed as reduction in microbial growth after 24 hrs by broth microdilution method; format: functional
# How it was run: as §1
# [12] = system: Candida albicans; assay: Inhibition of sterol biosynthesis in Candida albicans CAAL93 assessed as zymosterol level at 10 ng/ml after 18 hrs by GC-MS analysis (reference value: 1.6%); format: functional; parameters: scale not given: the % may be the effect or the level left
# How it was run: (§4)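 C. albicans CAAL93 blastospores were grown 18 h at 35 °C with stirring in 50 mL Sabouraud broth, with drug added before incubation. Cells were pelleted and saponified in ethanolic KOH at 80 °C for 60 min, and sterols extracted with hexane. Analysis by GC-MS (EI 70 eV, splitless injection at 250 °C, helium carrier); sterols identified by fragmentation pattern.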
# [13] = system: Candida albicans; assay: Inhibition of sterol biosynthesis in Candida albicans CAAL93 assessed as ergosterol level at 10 ng/ml after 18 hrs by GC-MS analysis (reference value: 89.7%); format: functional; parameters: scale not given: the % may be the effect or the level left
# How it was run: as §4
# [14] = system: Candida albicans; assay: Inhibition of sterol biosynthesis in Candida albicans CAAL93 assessed as fecosterol level at 10 ng/ml after 18 hrs by GC-MS analysis relative to control; format: functional; parameters: scale not given: the % may be the effect or the level left
# How it was run: as §4
# [15] = system: Candida albicans; assay: Inhibition of sterol biosynthesis in Candida albicans CAAL93 assessed as 14alpha-methylfecosterol level at 10 ng/ml after 18 hrs by GC-MS analysis relative to control; format: functional; parameters: scale not given: the % may be the effect or the level left
# How it was run: as §4
# [16] = system: Candida albicans; assay: Inhibition of sterol biosynthesis in Candida albicans CAAL93 assessed as ergostadienol level at 10 ng/ml after 18 hrs by GC-MS analysis (reference value: 1.6%); format: functional; parameters: scale not given: the % may be the effect or the level left
# How it was run: as §4
# [17] = system: Candida albicans; assay: Inhibition of sterol biosynthesis in Candida albicans CAAL93 assessed as episterol level at 10 ng/ml after 18 hrs by GC-MS analysis (reference value: 2%); format: functional; parameters: scale not given: the % may be the effect or the level left
# How it was run: as §4
# [18] = system: Candida albicans; assay: Inhibition of sterol biosynthesis in Candida albicans CAAL93 assessed as lanosterol level at 10 ng/ml after 18 hrs by GC-MS analysis (reference value: 1.6%); format: functional; parameters: scale not given: the % may be the effect or the level left
# How it was run: as §4
# [19] = system: Candida albicans; assay: Inhibition of sterol biosynthesis in Candida albicans CAAL93 assessed as eburicol level at 10 ng/ml after 18 hrs by GC-MS analysis relative to control; format: functional; parameters: scale not given: the % may be the effect or the level left
# How it was run: as §4
# [20] = system: Candida albicans; assay: Inhibition of sterol biosynthesis in Candida albicans CAAL93 assessed as other sterols level at 10 ng/ml after 18 hrs by GC-MS analysis (Rvb < 1%); format: functional; parameters: scale not given: the % may be the effect or the level left
# How it was run: as §4
# [21] = system: Candida albicans; assay: Antifungal activity against Candida albicans CAAL93 infected in Swiss mouse assessed as survival at 10 mg/kg, po after 14 days relative to control; format: functional; details: 336 h, time 14 day
# How it was run: as §2
# [22] = system: Candida albicans; assay: Antifungal activity against Candida albicans CAAL93 infected in Swiss mouse assessed as reduction in kidney fungal burden at 10 mg/kg, po after 14 days; format: functional, organism-based; details: time 14.0 day
# [23] = system: Candida albicans; assay: Antifungal activity against Candida albicans DSY292 harboring Erg1l G464S/R467K/Y132 mutant infected in Swiss mouse assessed as survival at 15 mg/kg, po after 5 days; format: functional, organism-based; details: time 5.0 day
# How it was run: as §2
# [24] = system: Candida albicans; assay: Antifungal activity against fluconazole-susceptible Candida albicans CAAL93 assessed as reduction in microbial growth after 24 hrs by resazurin staining based spectrofluorometric method; format: functional
# How it was run: (§5)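 Yeasts in RPMI 1640 with 0.165 M MOPS, 2% glucose and antibiotics, final 10³ cells mL⁻¹. Drugs in DMSO (fluconazole in water) were diluted in medium. Plates ran 24 h at 37 °C, then resazurin for 4 h, fluorescence ex 550/em 590 nm. MIC is 50% growth inhibition by linear regression; triplicate, mean±SD.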
# [25] = system: Candida albicans; assay: Antifungal activity against fluconazole-resistant Candida albicans DSY735 over expression of CDR1/CDR2 assessed as reduction in microbial growth after 24 hrs by resazurin staining based spectrofluorometric method; format: functional
# How it was run: (§6)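 Broth microdilution in RPMI 1640 with 0.165 M MOPS, 2% glucose and antibiotics; yeast inoculum at 10³ cells mL⁻¹ final. Compounds were dissolved in DMSO (fluconazole in water) and diluted in medium, then incubated 24 h at 37 °C. Viability was read by resazurin fluorescence (ex 550/em 590 nm) after 4 h. MIC was taken as 50% growth inhibition, by linear regression; triplicate experiments.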
# [26] = system: Candida albicans; assay: Antifungal activity against fluconazole-resistant Candida albicans DSY292 harboring Erg1l G464S/R467K/Y132 mutant assessed as reduction in microbial growth after 24 hrs by resazurin staining based spectrofluorometric method; format: functional
# How it was run: as §6
# [27] = system: Nakaseomyces glabratus; assay: Antifungal activity against fluconazole-sensitive Candida glabrata CAGL2 assessed as reduction in microbial growth after 24 hrs by resazurin staining based spectrofluorometric method; format: functional
# How it was run: as §5
compound,measurement,setting,value
C[C@@H](n1ncc2cc(-c3ccccc3)cn2c1=O)[C@](O)(Cn1cncn1)c1ccc(F)cc1F,MIC,[1],0.013 µg/mL
same,MIC,[2],0.014 µg/mL
C[C@@H](c1ncncc1F)[C@](O)(Cn1cncn1)c1ccc(F)cc1F [VORICONAZOLE],MIC,[3],8 µg/mL
same,MIC,[4],> 8 µg/mL
same,MIC,[5],6 µg/mL
same,MIC,[6],0.5 µg/mL
same,Survival,[7],inactive
same,MIC,[1],0.817 µg/mL
same,MIC,[2],0.24 µg/mL
C[C@@H](n1ncc2cc(-c3ccc(C#N)cc3)cn2c1=O)[C@](O)(Cn1cncn1)c1ccc(F)cc1F,MIC,[8],> 100 µg/mL
same,MIC,[9],> 100 µg/mL
same,MIC,[10],> 100 µg/mL
same,MIC,[11],0.125 µg/mL
same,MIC,[3],0.25 µg/mL
same,MIC,[4],0.75 µg/mL
same,MIC,[5],10 µg/mL
same,MIC,[6],> 16 µg/mL
same,MIC,[1],0.058 µg/mL
same,MIC,[2],0.101 µg/mL
C[C@@H](n1ncc2cc(-c3ccc([N+](=O)[O-])cc3)cn2c1=O)[C@](O)(Cn1cncn1)c1ccc(F)cc1F,MIC,[11],0.0625 µg/mL
same,MIC,[3],0.25 µg/mL
same,MIC,[4],0.25 µg/mL
same,MIC,[5],12 µg/mL
same,MIC,[6],> 16 µg/mL
same,MIC,[1],0.066 µg/mL
same,MIC,[2],0.039 µg/mL
OC(Cn1cncn1)(Cn1cncn1)c1ccc(F)cc1F [FLUCONAZOLE],Activity,[12],2.8%
same,Activity,[13],57.8%
same,Activity,[14],2.8%
same,Activity,[15],2%
same,Activity,[16],3.2%
same,Activity,[17],8.8%
same,Activity,[18],13.1%
same,Activity,[19],2.2%
same,Activity,[20],7.3%
same,survival at 10 mg/kg,[21],100%
same,Activity,[22],Active
same,Survival,[23],inactive
same,MIC,[1],> 3 µg/mL
same,MIC,[2],> 10 µg/mL
CCC(C)n1ncn(-c2ccc(N3CCN(c4ccc(OCC5COC(Cn6cncn6)(c6ccc(Cl)cc6Cl)O5)cc4)CC3)cc2)c1=O (configuration not stated) [ITRACONAZOLE],MIC,[9],0.5 µg/mL
same,MIC,[10],> 100 µg/mL
same,MIC,[11],0.19 µg/mL
same,MIC,[3],1.12 µg/mL
same,MIC,[4],0.19 µg/mL
same,MIC,[5],> 16 µg/mL
same,MIC,[6],0.5 µg/mL
C[C@@H](n1ncc2cc(Br)cn2c1=O)[C@](O)(Cn1cncn1)c1ccc(F)cc1F,MIC,[24],0.002 µg/mL
same,MIC,[25],0.14 µg/mL
same,MIC,[26],0.155 µg/mL
same,MIC,[27],0.014 µg/mL
same,MIC,[9],6.66 µg/mL
same,MIC,[10],6.74 µg/mL
same,MIC,[11],4 µg/mL
same,MIC,[3],8 µg/mL
same,MIC,[4],8 µg/mL
same,MIC,[5],> 16 µg/mL
same,MIC,[6],4 µg/mL
same,MIC,[1],0.251 µg/mL
same,MIC,[2],0.076 µg/mL
C[C@@H]1[C@H](O)[C@@H](C)/C=C/C=C/C=C/C=C/C=C/C=C/C=C/[C@H](O[C@@H]2O[C@H](C)[C@@H](O)[C@H](N)[C@@H]2O)C[C@@H]2O[C@](O)(C[C@@H](O)C[C@@H](O)[C@H](O)CC[C@@H](O)C[C@@H](O)CC(=O)O[C@H]1C)C[C@H](O)[C@H]2C(=O)O [AMPHOTERICIN B],MIC,[11],0.19 µg/mL
same,MIC,[3],0.5 µg/mL
same,MIC,[4],0.19 µg/mL
same,MIC,[5],12 µg/mL
same,MIC,[6],> 8 µg/mL
CC[C@@H]([C@H](C)O)n1ncn(-c2ccc(N3CCN(c4ccc(OC[C@@H]5CO[C@@](Cn6cncn6)(c6ccc(F)cc6F)C5)cc4)CC3)cc2)c1=O [POSACONAZOLE],MIC,[11],0.19 µg/mL
same,MIC,[3],0.5 µg/mL
same,MIC,[4],0.19 µg/mL
same,MIC,[5],> 8 µg/mL
same,MIC,[6],1.25 µg/mL
C[C@@H](n1ncc2cccn2c1=O)[C@](O)(Cn1cncn1)c1ccc(F)cc1F,MIC,[11],4 µg/mL
same,MIC,[3],8 µg/mL
same,MIC,[4],16 µg/mL
same,MIC,[5],> 16 µg/mL
same,MIC,[6],> 16 µg/mL
same,MIC,[1],0.625 µg/mL
same,MIC,[2],1.15 µg/mL

# Source: ChEMBL document CHEMBL4680186, “New azole antifungals with a fused triazinone scaffold” (Eur J Med Chem, 2020)
